{"source": "the RNAGym collection of RNA variant scans (doi:10.1126/science.aae0568)", "parents": {"B1": {"name": "tRNA (parent)", "chain": "GUUCCGUUGGCGUAAUGGUAACGCGUCUCCCUCCUAAGGAGAAGACUGCGGGUUCGAGUCCCGUACGGAACG"}}, "note": "Fewer inactive variants are shown than the library holds."}
{"variants_of": "B1", "test": "yeast fitness relative to wild type (ratio to wild type); higher = fitter; tRNA-Arg(CCU), competitive growth, 37 C, YPD", "summary_of_the_method": "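For this measurement, the tRNA-Arg(CCU) gene was varied by chemical synthesis at a 3% per-site mutation rate across 69 sites, and each variant was placed at the native genomic locus in Saccharomyces cerevisiae. The pooled strains went through a 24-hour competition in YPD at 37°C in six parallel replicates, with amplicons from start and end populations read by 100-nucleotide paired-end sequencing. Darwinian fitness relative to wild type followed from the change in each genotype's frequency. Genotypes needed ≥ 100 starting reads, and estimates < 0.5 were set to 0.5.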"}
{"variant": "G52A A70U", "yeast fitness": 0.767}
{"variant": "A57U C61U", "yeast fitness": 0.642}
{"variant": "U53G G56C G67A", "yeast fitness": "≤ 0.5"}
{"variant": "U59A C62U", "yeast fitness": 0.922}
{"variant": "U53A C60G G67A A70C", "yeast fitness": "≤ 0.5"}
{"variant": "G58C C60U C66G", "yeast fitness": "≤ 0.5"}
{"variant": "G58A C60U C62A", "yeast fitness": 0.552}
{"variant": "A57G C62U", "yeast fitness": 0.781}
{"variant": "G56A A70C", "yeast fitness": 1.06}
{"variant": "G56A A70G", "yeast fitness": 0.886}
{"variant": "G51A U59C", "yeast fitness": 0.692}
{"variant": "G52A A65C", "yeast fitness": 0.848}
{"variant": "G52A A57G", "yeast fitness": 0.852}
{"variant": "G52C C62U", "yeast fitness": 0.559}
{"variant": "C55G G56C", "yeast fitness": "≤ 0.5"}
{"variant": "G58A C62G", "yeast fitness": 1.14}
{"variant": "A57G G67U", "yeast fitness": 0.869}
{"variant": "A57G G67A", "yeast fitness": 0.878}
{"variant": "U59A C66U", "yeast fitness": 0.815}
{"variant": "U59A C66G", "yeast fitness": 0.669}
{"variant": "G58A G68A", "yeast fitness": 0.899}
{"variant": "U59A A69U", "yeast fitness": 0.817}
{"variant": "C55G G58A A69C", "yeast fitness": "≤ 0.5"}
{"variant": "U59C C61A C66A", "yeast fitness": "≤ 0.5"}
{"variant": "U54A C55A C66G", "yeast fitness": 0.714}
{"variant": "A57G C62U G67A", "yeast fitness": "≤ 0.5"}
{"variant": "U54C C55U", "yeast fitness": 0.72}
{"variant": "U54C C55A", "yeast fitness": 0.635}
{"variant": "U59C C62U", "yeast fitness": 0.814}
{"variant": "G52C G67A", "yeast fitness": 0.709}
{"variant": "G56A C61U", "yeast fitness": 0.994}
{"variant": "U54A C62U G68U", "yeast fitness": "≤ 0.5"}
{"variant": "U54A C62U G68A", "yeast fitness": 0.504}
{"variant": "G52A G58C", "yeast fitness": 0.801}
{"variant": "C55A G63A", "yeast fitness": 0.55}
{"variant": "C55U G63A A65G", "yeast fitness": "≤ 0.5"}
{"variant": "C60A C61U G63C C66U", "yeast fitness": "≤ 0.5"}
{"variant": "U54G C61U G67C", "yeast fitness": "≤ 0.5"}
{"variant": "U53C G68C", "yeast fitness": 0.846}
{"variant": "A57U A65U G67A G68C", "yeast fitness": "≤ 0.5"}
{"variant": "G52C G56C", "yeast fitness": "≤ 0.5"}
{"variant": "G52A C66A A69U", "yeast fitness": 0.551}
{"variant": "G58C C66A", "yeast fitness": 0.717}
{"variant": "G58C C66G", "yeast fitness": 0.711}
{"variant": "C55G A57U G67A", "yeast fitness": "≤ 0.5"}
{"variant": "U54G U59C A69U", "yeast fitness": "≤ 0.5"}
{"variant": "G56A G58C C61G", "yeast fitness": 0.707}
{"variant": "U59C C60U", "yeast fitness": 0.704}
{"variant": "G58A C61A C62G", "yeast fitness": 0.711}
{"variant": "U53A C55G", "yeast fitness": 0.588}
{"variant": "C55G C60G", "yeast fitness": "≤ 0.5"}
{"variant": "U54A A57U G63C A69U", "yeast fitness": "≤ 0.5"}
{"variant": "A57C U59C", "yeast fitness": 0.613}
{"variant": "C55A A57C G58A", "yeast fitness": "≤ 0.5"}
{"variant": "C55A C62G G67A", "yeast fitness": "≤ 0.5"}
{"variant": "G58C C62U", "yeast fitness": 0.893}
{"variant": "C55A U59C", "yeast fitness": 0.647}
{"variant": "U54A A69U", "yeast fitness": 0.671}
{"variant": "U54C G67C", "yeast fitness": 0.944}
{"variant": "U54C G67A", "yeast fitness": 0.817}
{"variant": "G56A", "yeast fitness": 1.03}
{"variant": "G56U", "yeast fitness": 0.85}
{"variant": "G56C", "yeast fitness": 0.663}
{"variant": "C55A A65U", "yeast fitness": 0.572}
{"variant": "C55A A57G U64A", "yeast fitness": "≤ 0.5"}
{"variant": "G58C G63C", "yeast fitness": 0.702}
{"variant": "U59C A69U", "yeast fitness": 1.02}
{"variant": "G52A G56A A65U A70G", "yeast fitness": "≤ 0.5"}
{"variant": "G56C C62G G68C", "yeast fitness": 0.56}
{"variant": "G58C U59C A69U", "yeast fitness": 0.679}
{"variant": "G52A C66G G68C", "yeast fitness": 0.65}
{"variant": "C55A C61A", "yeast fitness": 0.579}
{"variant": "G58U C66A A70C", "yeast fitness": 0.665}
{"variant": "U59C A70U", "yeast fitness": 1.01}
{"variant": "U59C A70C", "yeast fitness": 0.897}
{"variant": "C60A A70C", "yeast fitness": 0.621}
{"variant": "C60A A70G", "yeast fitness": 0.531}
{"variant": "A57G U59A U64G", "yeast fitness": "≤ 0.5"}
{"variant": "U54C A57G G63C A65C", "yeast fitness": "≤ 0.5"}
{"variant": "G56U G58C", "yeast fitness": 0.75}
{"variant": "G56U G58A", "yeast fitness": 0.589}
{"variant": "C55U C66U", "yeast fitness": 0.667}
{"variant": "U53C U64C", "yeast fitness": 0.817}
{"variant": "G56C A70G", "yeast fitness": 0.672}
{"variant": "G56C A70U", "yeast fitness": 0.83}
{"variant": "C60G A69U", "yeast fitness": 0.655}
{"variant": "U59A A65G", "yeast fitness": 1.11}
{"variant": "C55G A70U", "yeast fitness": 0.653}
{"variant": "C55G A70C", "yeast fitness": 0.566}
{"variant": "G58A C62U G63A", "yeast fitness": 0.621}
{"variant": "G51C G56A G58C", "yeast fitness": "≤ 0.5"}
{"variant": "A57U C62U C66U", "yeast fitness": 0.613}
{"variant": "G58A G67A", "yeast fitness": 0.851}
{"variant": "G52A A57G G58A", "yeast fitness": 0.565}
{"variant": "G56C U59A", "yeast fitness": 0.663}
{"variant": "G56A C62G", "yeast fitness": 0.643}
{"variant": "G56A C62A", "yeast fitness": 0.697}
{"variant": "C55G C62G", "yeast fitness": 0.602}
{"variant": "C55G C62A", "yeast fitness": 0.619}
{"variant": "C60G C61A A69G", "yeast fitness": 0.586}
{"variant": "G58A A69C", "yeast fitness": 0.955}
{"variant": "G58A A69G", "yeast fitness": 1.15}
{"variant": "U59A C62G G67A", "yeast fitness": "≤ 0.5"}
{"variant": "C55U G68C", "yeast fitness": 0.702}
{"variant": "C55U G68U", "yeast fitness": 0.64}
{"variant": "C55U G68A", "yeast fitness": 0.765}
{"variant": "G58A C66U", "yeast fitness": 0.981}
{"variant": "G52C C66A", "yeast fitness": 0.538}
{"variant": "G52C C66G", "yeast fitness": 0.6}
{"variant": "U54G G63U", "yeast fitness": "≤ 0.5"}
{"variant": "C55G G58C", "yeast fitness": 0.587}
{"variant": "G51A U64C G67C A69G", "yeast fitness": 0.854}
{"variant": "U59G A65G", "yeast fitness": 0.965}
{"variant": "U59G A65U", "yeast fitness": 0.917}
{"variant": "G52A G67A", "yeast fitness": 0.831}
{"variant": "U53A U59C", "yeast fitness": 0.555}
{"variant": "G52C A65U G67C", "yeast fitness": "≤ 0.5"}
{"variant": "U59G G67A", "yeast fitness": 0.796}
{"variant": "G56A C66G", "yeast fitness": 0.689}
{"variant": "U53G G63A", "yeast fitness": 0.553}
{"variant": "U54G C55G A65U", "yeast fitness": "≤ 0.5"}
{"variant": "A57G G58A", "yeast fitness": 1.01}
{"variant": "A57G G58C", "yeast fitness": 1.03}
{"variant": "G58A C61G", "yeast fitness": 0.668}
{"variant": "C55U C60G", "yeast fitness": "≤ 0.5"}
{"variant": "A57U C62A U64A", "yeast fitness": "≤ 0.5"}
{"variant": "A57G A70C", "yeast fitness": 0.859}
{"variant": "U59A G67A", "yeast fitness": 0.799}
{"variant": "A57G A65G A69C", "yeast fitness": 0.7}
{"variant": "A57C G63C", "yeast fitness": 0.601}
{"variant": "U54C A57U", "yeast fitness": 0.595}
{"variant": "G52C C55U A65U", "yeast fitness": "≤ 0.5"}
{"variant": "U53G A57G", "yeast fitness": 0.584}
{"variant": "G52C A69U", "yeast fitness": 0.707}
{"variant": "G56C A65U", "yeast fitness": 0.714}
{"variant": "G56C A65C", "yeast fitness": 0.754}
{"variant": "C55U C62U G67C", "yeast fitness": "≤ 0.5"}
{"variant": "G56U A65G", "yeast fitness": 0.615}
{"variant": "C55A C62A", "yeast fitness": 0.518}
{"variant": "U54G A57G", "yeast fitness": 0.615}
{"variant": "C55A U59G A65C", "yeast fitness": "≤ 0.5"}
{"variant": "C60A A69C", "yeast fitness": 0.752}
{"variant": "C60A A69U", "yeast fitness": 0.746}
{"variant": "C60A A65G", "yeast fitness": 0.573}
{"variant": "U59A U64G", "yeast fitness": 0.52}
{"variant": "C55A G67A", "yeast fitness": 0.658}
{"variant": "G58C U59C A70G", "yeast fitness": 0.706}
{"variant": "G56A G68A", "yeast fitness": 1.04}
{"variant": "U54C C61A G68U", "yeast fitness": "≤ 0.5"}
{"variant": "C55A U64A", "yeast fitness": 0.619}
{"variant": "G56C A69C", "yeast fitness": 0.818}
{"variant": "A57U G58A A65U", "yeast fitness": 0.621}
{"variant": "U54A U59C C61G", "yeast fitness": "≤ 0.5"}
{"variant": "G58A C60U", "yeast fitness": 0.688}
{"variant": "U53C G67A", "yeast fitness": 0.808}
{"variant": "G58A U59A", "yeast fitness": 1.06}
{"variant": "C55G G67A", "yeast fitness": 0.729}
{"variant": "G56C G68A", "yeast fitness": 0.7}
{"variant": "G52A U59A C61A", "yeast fitness": "≤ 0.5"}
{"variant": "G56C C60A", "yeast fitness": 0.587}
{"variant": "G52C U64G", "yeast fitness": 0.614}
{"variant": "U53A C62G", "yeast fitness": 0.598}
{"variant": "C60A U64C", "yeast fitness": 0.718}
{"variant": "U54C C66G", "yeast fitness": 0.803}
{"variant": "C60A C62G A70C", "yeast fitness": "≤ 0.5"}
{"variant": "A57G U59G", "yeast fitness": 0.941}
{"variant": "A57G U59C", "yeast fitness": 0.864}
